Data on 12 molecules can be found in PubChem BioAssay AID504347 (Broad Institute, 2011).

Assay [1] has as its system MEF A1-2A-BIM cells, caspase-3/7 luminescence. Kind of assay: caspase-3/7 readout of A1 inhibition in A1-2A-BIM fibroblasts – cell-based, MEF A1-2A-BIM, luminescence, dry powder, set 4, dose response (AID 504347). Summed up: (§1)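 System: mouse embryonic fibroblasts co-expressing A1-2A-BIM construct / Amount: 2500 cells/well / Buffer or medium: RPMI-1640, 10% FBS / Schedule: 3 h compound at 37 °C, 1 h reagent at RT / Technique: Caspase-3/7 DEVD-luciferin luminescence / Evaluation: caspase activation indicated by luminescence increase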

Assay in assay [2]: as above
Conditions: MEF A1-2A-BIM cells, caspase-3/7 luminescence; at 35 µM (top of the series). Summed up: as §1

Molecules are shown by their SMILES. Calls of active or inactive are those of the source.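 The calls were made as follows: active = fitted curve climbs past 10% caspase activation, relative to the positive control, at or below the top valid tested dose; inactive = the rest, including activity in the opposite direction.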

Take `O=c1c([N+](=O)[O-])c(Cl)c2ccccc2n1Cc1ccccc1`: the AC10 in assay [1] was 2.53 µM.

As to `COc1ccc(CCNc2nc(N3CCOCC3)nc(N3CCOCC3)n2)cc1OC`, the caspase activation in assay [2] is 4.68% (inactive).

As to `Cn1c(=O)c([N+](=O)[O-])c(-n2cnc3ccccc32)c2ccccc21`, the AC10 in assay [1] is 8.18 µM.

`Cc1ccc(Sc2c([N+](=O)[O-])c(=O)n(Cc3ccccc3)c3ccccc23)cc1`: the AC10 in assay [1] is 17.8 µM.

For the molecule `CCn1c(=O)c([N+](=O)[O-])c(Sc2ccc(C)cc2)c2ccccc21`, the AC10 in assay [1] is 15 µM.

`O=C(COc1ccc(Cl)cc1Cl)NNc1nc(N2CCOCC2)nc(N2CCOCC2)n1`: the AC10 in assay [1] is 28.5 µM.

For the molecule `COCCn1c(=O)c(Sc2ccc(C)cc2)c(Sc2ccc(C)cc2)c2ccccc21`, in assay [1], the AC10 is 20.2 µM.

With `Cn1c(=O)c([N+](=O)[O-])c(Cl)c2ccccc21`, in assay [1], the AC10 was 0.96 µM.

Take `COCCn1c(=O)c([N+](=O)[O-])c(Sc2ccc(C)cc2)c2ccccc21`: in assay [1], the AC10 was 6.43 µM.

As to `C/C(=N\Nc1nc(N2CCCCC2)nc(N2CCCCC2)n1)c1ccc(F)cc1`, in assay [2], the caspase activation is 0.602% (inactive).

For the molecule `Cc1ccc(Sc2c(Sc3ccc(C)cc3)c3ccccc3n(C)c2=O)cc1`, the caspase activation in assay [2] is -0.138% (inactive).

Take `O=c1[nH]c2ccccc2c(Cl)c1[N+](=O)[O-]`: the AC10 in assay [1] is 2.8 µM.
